Values belong to the compound of their own block, whether it stands above or below them. The source made the active and inactive calls. The rule behind the calls is not given here.
Columns and labels:
[1] = target: T1, Complex of retinoic acid binding (CRABPII) and inhibitor of apoptosis (cIAP1) proteins (Homo sapiens) (UniProt P29373+Q13490); experiment: Binding affinity to Flag-tagged cIAP1/CRABP2 expressed in human HT1080 cells assessed as induction in cIAP1 degradation at 0.1 to 10 uM after 6 hrs by Western blot analysis; format: cell-based; conditions: HT-1080
Method in brief: (§1)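 FLAG-tagged IAP-expressing HT1080 cells (1 × 10⁶), RPMI 1640 with 10% heat-inactivated FBS at 37 °C, 5% CO₂, treated for the stated period in medium with 10% FBS. SDS lysates equalized by BCA, resolved on 10–20% SDS–PAGE, PVDF, skim-milk block. Probed for CRABP-II, cIAP1, FLAG and β-actin with HRP secondaries, visualized by enhanced chemiluminescence.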

MCF7 = experiment: Inhibition of cell proliferation in human MCF7 cells at 1 to 30 uM after 72 hrs by Alamar blue assay; format: functional, cell-based
Method in brief: (§2)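 Cells (IMR-32, HT1080 or MCF-7) seeded at 2 × 10⁴/well and grown 24 h at 37 °C. Compounds at various concentrations added for 0–72 h at 37 °C, 5% CO₂. AlamarBlue then added for 3 h at 37 °C. Fluorescence read at ex 540/em 590 nm and converted to percentage cell growth.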

HT-1080 [2] = experiment: Induction of apoptosis in human HT1080 cells at 1 to 30 uM after 24 hrs by lactate dehydrogenase assay in presence of etoposide; format: functional, cell-based
Method in brief: (§3)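 HT1080 cells seeded at 2 × 10⁴/well, grown 24 h at 37 °C, then exposed to compounds for 24 h with or without 30 μg/mL etoposide. LDH release measured with a non-radioactive cytotoxicity kit; lysis-buffer wells served as high control. Substrate 30 min at room temperature, stopped, A490 read. Means of triplicates.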

[3] = target: T1, Complex of retinoic acid binding (CRABPII) and inhibitor of apoptosis (cIAP1) proteins (Homo sapiens); experiment: Binding affinity to Flag-tagged cIAP1/CRABP2 expressed in human HT1080 cells assessed as formation of ternary complex by GST-pull down assay; format: cell-based; conditions: HT-1080
HT-1080 [4] = experiment: Induction of apoptosis in human HT1080 cells assessed as activation of caspase 3/7 at 30 uM after 24 hrs by fluorescence assay; format: functional, cell-based
Method in brief: (§4)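 HT1080 cells seeded at 2 × 10⁴/well, grown 24 h, then compounds added for 24 h with or without 30 μg/mL etoposide. Caspase-3/7 homogeneous reagent added, 10 h at room temperature. Fluorescence read at ex 485/em 535 nm and expressed as fold change in caspase activity. Means of triplicates; ANOVA with Bonferroni-type multiple t test.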

[5] = target: T1, Complex of retinoic acid binding (CRABPII) and inhibitor of apoptosis (cIAP1) proteins (Homo sapiens); experiment: Binding affinity to Flag-tagged cIAP1/CRABP2 expressed in human IMR32 cells assessed as reduction in CRABP-2 level at 1 to 10 uM after 24 hrs by Western blot analysis; conditions: IMR-32
[6] = target: T1, Complex of retinoic acid binding (CRABPII) and inhibitor of apoptosis (cIAP1) proteins (Homo sapiens); experiment: Binding affinity to Flag-tagged cIAP1/CRABP2 expressed in human HT1080 cells assessed as induction in CRABP-2 degradation at 1 uM after 6 hrs by Western blot analysis in presence of proteasome inhibitor MG132; format: cell-based; conditions: HT-1080
Method in brief: (§5)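 HT1080 cells expressing FLAG-tagged cIAP1 were pretreated with proteasome inhibitor (MG132 or lactacystin), then given 1 μM degrader for 6 h. CRABP-II read by Western blot: SDS lysates equalized by BCA, 10–20% SDS–PAGE, PVDF, ECL.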

[7] = target: T1, Complex of retinoic acid binding (CRABPII) and inhibitor of apoptosis (cIAP1) proteins (Homo sapiens); experiment: Binding affinity to Flag-tagged cIAP1/CRABP2 expressed in human MCF7 cells assessed as reduction in CRABP2 level at 0.1 uM to 1 uM after 6 hrs by Western blot analysis; format: cell-based
[8] = target: T1, Complex of retinoic acid binding (CRABPII) and inhibitor of apoptosis (cIAP1) proteins (Homo sapiens); experiment: Binding affinity to Flag-tagged cIAP1/CRABP2 expressed in human HT1080 cells assessed as reduction in CRABP2 level at 0.1 uM to 1 uM after 6 hrs by Western blot analysis; format: cell-based; conditions: HT-1080; method in brief: as §1
[9] = target: T1, Complex of retinoic acid binding (CRABPII) and inhibitor of apoptosis (cIAP1) proteins (Homo sapiens); experiment: Binding affinity to Flag-tagged cIAP1/CRABP2 expressed in human HT1080 cells assessed as induction in CRABP-2 degradation at 1 uM after 6 hrs by Western blot analysis in presence of MeBS; format: cell-based; conditions: HT-1080
IMR-32 [10] = experiment: Induction of apoptosis in human IMR32 cells assessed as activation of caspase 3/7 at 30 uM after 24 hrs by fluorescence assay; format: functional, cell-based
Method in brief: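 IMR-32 cells seeded at 2 × 10⁴/well, grown 24 h, then exposed to compounds for 24 h. Caspase-3/7 homogeneous reagent added, 0.5 h at room temperature. Fluorescence read at ex 485/em 535 nm and expressed as fold change over control. Means of triplicates; ANOVA with Bonferroni-type multiple t test.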

IMR-32 [11] = experiment: Inhibition of cell proliferation in human IMR32 cells after 72 hrs by Alamarblue assay; format: functional, cell-based; method in brief: as §2
[12] = target: T1, Complex of retinoic acid binding (CRABPII) and inhibitor of apoptosis (cIAP1) proteins (Homo sapiens); experiment: Binding affinity to Flag-tagged cIAP1/CRABP2 expressed in human HT1080 cells assessed as induction in CRABP-2 degradation after 48 hrs by Western blot analysis; format: cell-based; conditions: HT-1080; method in brief: as §1
[13] = target: T1, Complex of retinoic acid binding (CRABPII) and inhibitor of apoptosis (cIAP1) proteins (Homo sapiens); experiment: Binding affinity to Flag-tagged cIAP1/CRABP2 expressed in human IMR32 cells assessed as reduction in MycN level at 1 to 10 uM after 48 hrs by Western blot analysis; format: cell-based; conditions: IMR-32
[14] = target: T1, Complex of retinoic acid binding (CRABPII) and inhibitor of apoptosis (cIAP1) proteins (Homo sapiens); experiment: Binding affinity to Flag-tagged cIAP1/CRABP2 expressed in human HT1080 cells assessed as induction in CRABP-2 degradation at 1 uM after 6 hrs by Western blot analysis in presence of proteasome inhibitor lactacystin; format: cell-based; conditions: HT-1080; method in brief: as §5
HT-1080 [15] = experiment: Induction of apoptosis in human HT1080 cells assessed as activation of caspase 3/7 at 30 uM after 24 hrs by fluorescence assay in presence of etoposide; format: functional, cell-based; method in brief: as §4
[16] = target: T1, Complex of retinoic acid binding (CRABPII) and inhibitor of apoptosis (cIAP1) proteins (Homo sapiens); experiment: Binding affinity to Flag-tagged cIAP1/CRABP2 expressed in human HT1080 cells assessed as induction in CRABP-2 degradation at 1 uM after 6 hrs by Western blot analysis; format: cell-based; conditions: HT-1080; method in brief: as §1
[17] = target: T1, Complex of retinoic acid binding (CRABPII) and inhibitor of apoptosis (cIAP1) proteins (Homo sapiens); experiment: Binding affinity to Flag-tagged cIAP1/CRABP2 expressed in human HT1080 cells assessed as induction in CRABP-2 degradation after 6 hrs by Western blot analysis; format: cell-based; conditions: HT-1080; method in brief: as §1
[18] = target: T1, Complex of retinoic acid binding (CRABPII) and inhibitor of apoptosis (cIAP1) proteins (Homo sapiens); experiment: Binding affinity to Flag-tagged cIAP1/CRABP2 expressed in human HT1080 cells assessed as induction in cIAP1 degradation at 30 uM after 6 hrs by Western blot analysis; format: cell-based; conditions: HT-1080; method in brief: as §1
HT-1080 [19] = experiment: Inhibition of cell proliferation in human HT1080 cells at 1 to 30 uM after 72 hrs by Alamar blue assay; format: functional, cell-based; method in brief: as §2
[20] = target: Baculoviral IAP repeat-containing protein 2 (Homo sapiens) (UniProt Q13490); experiment: Induction of auto-degradation of Flag-tagged cIAP1 expressed in HT1080 cells at 0.1 to 10 uM by Western blot analysis; format: cell-based; conditions: HT-1080; method in brief: as §1
HT-1080 [21] = experiment: Induction of apoptosis in human HT1080 cells after 24 hrs by lactate dehydrogenase assay in presence of etoposide; format: functional, cell-based; method in brief: as §3
[22] = target: T1, Complex of retinoic acid binding (CRABPII) and inhibitor of apoptosis (cIAP1) proteins (Homo sapiens); experiment: Binding affinity to Flag-tagged cIAP1/CRABP2 expressed in human HT1080 cells assessed as induction in CRABP-2 degradation after 12 hrs by Western blot analysis; format: cell-based; conditions: HT-1080; method in brief: as §1
HT-1080 [23] = experiment: Induction of apoptosis in human HT1080 cells at 1 to 30 uM after 24 hrs by lactate dehydrogenase assay; format: functional, cell-based; method in brief: as §3
IMR-32 [24] = experiment: Inhibition of cell proliferation in human IMR32 cells at 1 to 30 uM after 72 hrs by Alamarblue assay; format: functional, cell-based; method in brief: as §2
XIAP (Homo sapiens) = experiment: Binding affinity to Flag-tagged XIAP expressed in HT1080 cells assessed as degradation of XIAP at 0.1 to 10 uM after 6 hrs by Western blot analysis; conditions: HT-1080
[25] = target: Baculoviral IAP repeat-containing protein 2 (Homo sapiens) (UniProt Q13490); experiment: Induction of degradation of Flag-tagged cIAP1 expressed in HT1080 cells at […] by Western blot analysis in presence of MG132; format: cell-based; conditions: HT-1080
[26] = target: Baculoviral IAP repeat-containing protein 2 (Homo sapiens) (UniProt Q13490); experiment: Inhibition of MeBS-induced degradation of Flag-tagged cIAP1 expressed in HT1080 cells at 100 to 1000 uM by Western blot analysis; format: cell-based; conditions: HT-1080
[27] = target: Baculoviral IAP repeat-containing protein 2 (Homo sapiens) (UniProt Q13490); experiment: Induction of auto-degradation of Flag-tagged cIAP1 expressed in HT1080 cells at […] by Western blot analysis; format: cell-based; conditions: HT-1080
[28] = target: T1, Complex of retinoic acid binding (CRABPII) and inhibitor of apoptosis (cIAP1) proteins (Homo sapiens); experiment: Binding affinity to Flag-tagged cIAP1/CRABP2 expressed in human HT1080 cells assessed as induction in CRABP-2 degradation at 0.1 to 10 uM after 6 hrs by Western blot analysis; format: cell-based; conditions: HT-1080; method in brief: as §1

Sequence of Baculoviral IAP repeat-containing protein 2 (Homo sapiens) (Q13490 whole entry): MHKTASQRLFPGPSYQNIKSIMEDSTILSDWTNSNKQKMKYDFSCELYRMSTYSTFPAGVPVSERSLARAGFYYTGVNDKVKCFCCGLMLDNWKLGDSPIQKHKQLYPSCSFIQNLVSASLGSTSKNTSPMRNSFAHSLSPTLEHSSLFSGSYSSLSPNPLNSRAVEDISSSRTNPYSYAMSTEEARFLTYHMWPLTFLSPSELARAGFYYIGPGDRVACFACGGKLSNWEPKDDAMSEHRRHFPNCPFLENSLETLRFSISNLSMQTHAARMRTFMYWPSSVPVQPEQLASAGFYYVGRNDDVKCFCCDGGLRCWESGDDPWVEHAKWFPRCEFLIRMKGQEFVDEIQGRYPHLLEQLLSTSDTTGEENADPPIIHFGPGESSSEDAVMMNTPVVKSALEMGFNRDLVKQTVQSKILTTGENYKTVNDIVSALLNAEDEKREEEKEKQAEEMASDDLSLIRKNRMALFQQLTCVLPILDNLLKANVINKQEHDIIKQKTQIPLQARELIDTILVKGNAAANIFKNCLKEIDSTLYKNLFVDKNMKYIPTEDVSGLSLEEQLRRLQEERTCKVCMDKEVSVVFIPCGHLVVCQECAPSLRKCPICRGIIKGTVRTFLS

SMILES: CNC(=O)[C@H](CC(C)C)NC(=O)CCCc1ccccc1
Activity [20]: inactive

SMILES: CC1=C(/C=C/C(C)=C/C=C/C(C)=C/C(=O)O)C(C)(C)CC/C1=N\OCC(=O)NCCOCCOCCOC(=O)[C@H](CC(C)C)NC(=O)[C@@H](O)[C@H](N)Cc1ccccc1
Activity (HT-1080 [4]): inactive | Activity (HT-1080 [21]): Dose-dependent effect | Activity (HT-1080 [15]): Active | Activity [22]: Active | Activity (HT-1080 [23]): inactive

SMILES: COC(=O)[C@H](CC(C)C)NC(=O)[C@@H](O)[C@H](N)Cc1ccccc1
inhibition (IMR-32 [24]): inactive | Activity (HT-1080 [4]): inactive | Activity (HT-1080 [21]): Dose-dependent effect | Activity (IMR-32 [10]): inactive | Activity (HT-1080 [15]): Active | Activity (HT-1080 [23]): inactive

SMILES: CC1=C(/C=C/C(C)=C/C=C/C(C)=C/C(=O)O)C(C)(C)CC/C1=N\OCC(=O)NCCOCCOCCNC(=O)[C@H](CC(C)C)NC(=O)CCCc1ccccc1
Activity [1]: inactive | Activity [3]: inactive | Activity [28]: inactive

Now from value to compound, other results behind:

Activity [1]: inactive | Activity [3]: Active | Activity [5]: Active | Activity [6]: inactive | Activity [7]: Active | Activity [8]: Active | Activity [9]: inactive | Activity [12]: Active | Activity [13]: Active | Activity [14]: inactive | Activity [16]: Active | Activity [17]: Dose-dependent effect | Activity [18]: inactive
SMILES: CC1=C(/C=C/C(C)=C/C=C/C(C)=C/C(=O)O)C(C)(C)CC/C1=N\OCC(=O)NCCOCCOCCNC(=O)[C@H](CC(C)C)NC(=O)[C@@H](O)[C@H](N)Cc1ccccc1
Activity (MCF7): inactive | Activity (HT-1080 [2]): inactive | Activity (HT-1080 [4]): inactive | Activity (IMR-32 [10]): Active | inhibition (IMR-32 [11]): Dose-dependent effect | Activity (HT-1080 [15]): inactive | Activity (HT-1080 [19]): inactive

Activity [20]: inactive | Activity (XIAP (Homo sapiens)): inactive | Activity [25]: inactive | inhibition [26]: Active | Activity [27]: inactive
SMILES: CNC(=O)[C@H](CC(C)C)NC(=O)[C@@H](O)[C@H](N)Cc1ccccc1
inhibition (IMR-32 [24]): inactive | Activity (IMR-32 [10]): inactive

From ChEMBL document CHEMBL2177003, “Development of target protein-selective degradation inducer for protein knockdown” (Bioorg Med Chem, 2011)
